# Experimental data reported in paper PMC4358770 (Journal of medicinal chemistry, 2010).
# Legend:
# NTPDase3 = biological target: T1, NTPDase3 (Homo sapiens, UniProt O75355); assay: NTPDase3 hydrolysis assay; assay type: in vitro ADME; conditions: 100 μM ATP (100% reference)
# T1 sequence (O75355 1-529): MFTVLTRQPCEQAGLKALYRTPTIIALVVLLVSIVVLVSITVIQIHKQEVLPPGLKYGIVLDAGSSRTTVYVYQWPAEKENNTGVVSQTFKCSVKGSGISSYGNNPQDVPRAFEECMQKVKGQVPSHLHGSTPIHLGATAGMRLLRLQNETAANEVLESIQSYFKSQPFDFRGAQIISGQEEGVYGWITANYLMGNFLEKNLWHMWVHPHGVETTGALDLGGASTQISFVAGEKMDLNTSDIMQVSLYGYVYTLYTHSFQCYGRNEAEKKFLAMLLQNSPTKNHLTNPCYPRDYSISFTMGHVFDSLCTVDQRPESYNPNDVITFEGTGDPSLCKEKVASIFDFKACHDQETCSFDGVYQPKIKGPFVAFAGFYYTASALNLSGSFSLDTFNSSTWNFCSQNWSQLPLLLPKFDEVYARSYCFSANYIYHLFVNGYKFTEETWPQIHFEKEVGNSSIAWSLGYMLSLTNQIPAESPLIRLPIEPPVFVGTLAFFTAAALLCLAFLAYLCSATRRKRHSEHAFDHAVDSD
# Procedure, shortened: (§1)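 Enzymes were transiently expressed in COS-7 cells. Crude protein extracts were made by sonication, 300g clearing at 4 °C and storage at −80 °C, with protein measured by Bradford. Extract was preincubated 3 min at 37 °C in Tris-Ringer buffer, pH 7.4. […] Activity of untransfected-cell extract was subtracted.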
# NTPDase8 = biological target: T2, NTPDase8 (Homo sapiens, UniProt Q5MY95); assay: NTPDase8 hydrolysis assay; assay type: in vitro ADME; conditions: 100 μM ATP (100% reference)
# T2 sequence (Q5MY95 1-495): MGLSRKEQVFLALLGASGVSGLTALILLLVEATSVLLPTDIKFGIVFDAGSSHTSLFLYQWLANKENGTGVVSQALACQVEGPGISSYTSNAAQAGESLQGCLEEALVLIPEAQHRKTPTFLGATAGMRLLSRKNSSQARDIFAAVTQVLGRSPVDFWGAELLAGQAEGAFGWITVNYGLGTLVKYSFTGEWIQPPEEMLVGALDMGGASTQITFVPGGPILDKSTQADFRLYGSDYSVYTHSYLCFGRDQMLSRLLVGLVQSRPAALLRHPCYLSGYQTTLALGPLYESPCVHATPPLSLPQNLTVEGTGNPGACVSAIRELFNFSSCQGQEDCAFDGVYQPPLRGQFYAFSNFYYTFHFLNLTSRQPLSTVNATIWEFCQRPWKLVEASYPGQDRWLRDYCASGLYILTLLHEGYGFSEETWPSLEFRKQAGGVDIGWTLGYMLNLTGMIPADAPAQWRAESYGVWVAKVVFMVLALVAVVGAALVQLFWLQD
# Procedure, shortened: as §1
smiles,measurement,setting,value
Nc1ncnc2c1ncn2[C@@H]1O[C@H](COP(=O)(O)OP(=O)(O)OP(=O)(O)O)[C@@H](O)[C@H]1O [ATP],hydrolysis rate by NTPDase3,NTPDase3,533 ± 42 nmol Pi·min^−1·mg protein^−1
same,hydrolysis rate by NTPDase8,NTPDase8,229 ± 20 nmol Pi·min^−1·mg protein^−1
